Each block holds one compound with its values, some of them ahead of it. Activity calls are given as the source filed them. The rule behind the calls is not given here.
What was measured:
LNCaP/AR [1] = assay: Antiproliferative activity against human LNCaP/AR cells assessed as reduction in cell growth at 5 uM measured upto 6 days by CellTiter-Glo assay; format: functional, cell-based; settings: time <= 6.0 day
LNCaP C4-2B = assay: Antiproliferative activity against androgen receptor positive human LNCaP C4-2B cells assessed as reduction in cell growth at 5 uM measured upto 6 days by CellTiter-Glo assay; format: functional, cell-based; settings: time <= 6.0 day
Outline: (§1)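 Cells were seeded at 20,000/well, four replicates per condition, in complete medium with 0.1% DMSO. Compound was added 24 h after seeding at a single concentration of 5 μM (0.2% final DMSO). Viability was read by CellTiter-Glo luminescence (10 min, room temperature, in HBSS) at timepoints up to 144 h (6 days).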

PC-3 = assay: Antiproliferative activity against androgen receptor negative human PC-3 cells assessed as reduction in cell growth at 5 uM measured upto 6 days by CellTiter-Glo assay; format: functional, cell-based; settings: time <= 6.0 day; outline: as §1
LNCaP [2] = assay: Reduction in KLK2 gene expression in human LNCaP cells at 5 uM incubated for 48 hrs by qRT-PCR analysis; format: functional, cell-based
Outline: (§2)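 Cells were plated in triplicate per condition; drug (0.1% final DMSO) was added after 24 h and left for 48 h. RNA was extracted and 2 μg reverse-transcribed. cDNA was diluted 1:50 and amplified by qPCR with 400 nM primers.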

LNCaP [3] = assay: Reduction in KLK3 gene expression in human LNCaP cells at 5 uM incubated for 48 hrs by qRT-PCR analysis; format: functional, cell-based; outline: as §2
[4] = Metabolic stability in mouse liver microsomes assessed as half life measured upto 60 mins in presence of NADPH by LC/MS/MS analysis; format: ADME, Microsome; settings: 1 h
[5] = Metabolic stability in mouse liver microsomes assessed as intrinsic clearance measured upto 60 mins in presence of NADPH by LC/MS/MS analysis; format: ADME, Microsome; settings: 1 h
[6] = Kinetic solubility of compound at pH 7.4 by shake flask assay; format: physicochemical; settings: buffer
Outline: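 Kinetic solubility of DMSO solutions in phosphate-buffered saline, pH 7.4, by automated miniaturized shake-flask method. Quantitation was by chemiluminescent nitrogen detection.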

[7] = Tmax in NSG mouse at 10 mg/kg, ip; format: ADME, organism-based; settings: in vivo
Outline: (§3)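 Healthy NSG mice got a single 10 mg/kg intraperitoneal dose. Plasma concentrations of conjugate and released payload were measured over time, with n = 9 or n = 6 mice depending on conjugate. Tmax, Cmax and AUClast (hr•ng/mL) were derived from the plasma profiles.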

[8] = Cmax in NSG mouse at 10 mg/kg, ip; format: ADME, organism-based; design: dose 10 mg/kg, route ip; settings: in vivo; outline: as §3
[9] = AUClast in NSG mouse at 10 mg/kg, ip; format: ADME, organism-based; design: dose 10 mg/kg, route ip; settings: in vivo; outline: as §3
LNCaP/AR [10] = assay: Antiproliferative activity against human LNCaP/AR cells assessed as reduction in cell growth measured after 3 days by CellTiter-Glo assay; format: functional, cell-based; settings: dose 0.1-25 µM, time 3.0 day
Outline: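 LNCaP-AR cells (AR-overexpressing) were seeded at 20,000/well, four replicates, in 0.1% DMSO complete medium. Drug was added 24 h later across 0.1–25 μM (0.2% final DMSO) for three days. Viability was measured by CellTiter-Glo luminescence after 10 min at room temperature.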

[11] = Metabolic stability in human liver microsomes assessed as half life measured upto 60 mins in presence of NADPH by LC/MS/MS analysis; format: ADME, Microsome; settings: 1 h
Outline: (§4)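 Human liver microsomes at 0.5 mg/mL protein with 1 mM NADPH, sampled at 0, 15, 30 and 60 min, N = 1. Parent disappearance was followed by LC/MS/MS with verapamil as control. CLint = ln(2)*1000/T1/2/protein concentration (mg/mL).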

[12] = Metabolic stability in human liver microsomes assessed as intrinsic clearance measured upto 60 mins in presence of NADPH by LC/MS/MS analysis; format: ADME, Microsome; settings: 1 h; outline: as §4
[13] = Drug concentration in NSG mouse brain at 10 mg/kg, ip measured after 2 hrs; format: ADME, organism-based; settings: read-out: Drug uptake
Outline: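 Healthy NSG mice were given a single 10 mg/kg intraperitoneal injection. Brains were collected at set timepoints, including 2 h post-dose. Both the intact conjugate and its released antiandrogen payload were measured in brain tissue, with concentrations expressed as ng/g.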

Compound: N#Cc1ncc(N2C(=O)C3(CCC3)N(c3ccc(OC4CCN(C(=O)O[C@@H]5CCC[C@]6(C5)OOC5(O6)C6CC7CC(C6)CC5C7)CC4)nc3)C2=S)cc1C(F)(F)F (some centres undefined)
Activity (LNCaP/AR [1]): Active
Activity (LNCaP C4-2B): Active
Activity (PC-3): inactive
Activity (LNCaP [2]): Active
Activity (LNCaP [3]): Active
t1/2 [4]: 48.2 min
CLH [5]: 28.8 µL/min/mg
Kinetic_solubility [6]: < 0.4 µM
Tmax [7]: 30 min
Cmax [8]: 641 ng/mL
AUC(0-t) [9]: 158 µg·h/mL

Compound: CN(CCN(C)C(=O)O[C@@H]1CCC[C@]2(C1)OOC1(O2)C2CC3CC(C2)CC1C3)C(=O)Oc1ccc(N2C(=S)N(c3ccc(C#N)c(C(F)(F)F)c3)C(=O)C23CCC3)cc1 (some centres undefined)
Activity (LNCaP/AR [10]): Dose-Dependent Effect
Activity (LNCaP/AR [1]): Active
Activity (LNCaP C4-2B): Active
Activity (PC-3): inactive
Activity (LNCaP [2]): Active
Activity (LNCaP [3]): Active
t1/2 [11]: 53.4 min
CLH [12]: 25.9 µL/min/mg
Kinetic_solubility [6]: 2.3 µM
Tmax [7]: 30 min
Cmax [8]: 346 ng/mL
AUC(0-t) [9]: 81.1 µg·h/mL

Compound: N#Cc1ncc(N2C(=O)C3(CCC3)N(c3ccc(OC4CCN(C(=O)O[C@H]5CCC[C@@]6(C5)OOC5(O6)C6CC7CC(C6)CC5C7)CC4)nc3)C2=S)cc1C(F)(F)F (some centres undefined)
t1/2 [4]: 34.5 min
CLH [5]: 40.2 µL/min/mg

Tmax [7]: 240 min
Cmax [8]: 4330 ng/mL
AUC(0-t) [9]: 4490 µg·h/mL
concentration at 2 h [13]: 808 ng/g
Compound: CNC(=O)c1ccc(N2C(=S)N(c3cnc(C#N)c(C(F)(F)F)c3)C(=O)C23CCC3)cc1F [APALUTAMIDE]
Activity (PC-3): inactive
Activity (LNCaP [2]): Active
Activity (LNCaP [3]): Active

Compound: N#Cc1ncc(N2C(=O)C3(CCC3)N(c3ccc(OC4CCNCC4)nc3)C2=S)cc1C(F)(F)F
Activity (PC-3): inactive

Compound: N#Cc1ccc(N2C(=O)C3(CCC3)N(c3ccc(O)cc3)C2=S)cc1C(F)(F)F
Activity (PC-3): inactive
